# Experimental data published in ChEMBL document CHEMBL1649498, “Pharmacological exploitation of an off-target antibacterial effect of the cyclooxygenase-2 inhibitor celecoxib against Francisella tularensis” (Antimicrob Agents Chemother, 2009).
# The source made the active and inactive calls. The rule behind the calls is not given here.
# Key:
# [1] = test system: Francisella novicida; experiment: Antibacterial activity against Francisella novicida infected in mouse RAW264.7 cells after 24 hrs by broth microdilution method; format: functional, Francisella tularensis subsp. novicida; conditions: Francisella tularensis
# In short: (§1)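 F. novicida U112 grown overnight on chocolate agar, suspended in PBS and diluted to 5 × 10⁵ CFU/ml in TSB with 0.025% iron(III) pyrophosphate and 0.1% cysteine HCl. CLSI broth microdilution in triplicate, 1 to 64 μg/ml, 37°C for 24 h. MIC was the lowest concentration with no visible growth.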
# [2] = test system: RAW264.7; experiment: Cytotoxicity against mouse RAW264.7 cells after 8 hrs by MTT assay; format: cell-based; conditions: RAW264.7, 8 h
# In short: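 RAW 264.7 cells at 2.5 × 10⁴/well, at least 6 wells per group, left overnight. Treated in 5% FBS DMEM with agents in DMSO (0.1% final) for 8 h. Then 0.5 mg/ml MTT for 1 h at 37°C, dye dissolved in DMSO, A570 read. Viability taken as % of vehicle control; IC50 from the dose-response.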
# [3] = Selectivity index, ratio of IC50 for mouse RAW264.7 cells to MIC for Francisella novicida; format: functional
# [4] = test system: Francisella tularensis; experiment: Antibacterial activity against Francisella tularensis LVS infected in mouse RAW264.7 cells after 48 hrs by broth microdilution method; format: functional
# [5] = test system: Francisella tularensis; experiment: Antibacterial activity against Francisella tularensis LVS infected in mouse RAW264.7 cells at 64 ug/ml after 48 hrs by broth microdilution method; format: functional, cell-based
# [6] = test system: Francisella novicida; experiment: Antibacterial activity against Francisella novicida infected in mouse RAW264.7 cells at 64 ug/ml after 24 hrs by broth microdilution method; format: functional, cell-based; conditions: Francisella tularensis subsp. novicida; in short: as §1
# [7] = test system: Francisella novicida; experiment: Antibacterial activity against Francisella novicida infected in mouse RAW264.7 cells at 64 ug/ml after 24 hrs by broth microdilution method in presence of 80% human serum albumin; format: functional, cell-based; conditions: Francisella tularensis subsp. novicida
# [8] = test system: Salmonella typhimurium; experiment: Antibacterial activity against Salmonella enterica serovar Typhimurium ATCC 14028 infected in mouse RAW264.7 cells at 64 ug/ml after 24 to 48 hrs by broth microdilution method; format: functional, organism-based; conditions: Salmonella enterica subsp. enterica serovar Typhimurium
# [9] = test system: Francisella novicida; experiment: Antibacterial activity against Francisella novicida infected in mouse RAW264.7 cells at 64 ug/ml after 24 hrs by broth microdilution method in presence of 80% fetal bovine serum; format: functional, cell-based; conditions: Francisella tularensis subsp. novicida
# In short: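 Broth contained 0, 10, 50 or 80% human AB serum (not albumin) or FBS to probe protein binding. NE means no effect at 64 μg/ml.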
# [10] = test system: Francisella novicida; experiment: Antibacterial activity against Francisella novicida infected in mouse RAW264.7 cells at 64 ug/ml after 24 hrs by broth microdilution method in presence of 10% human serum albumin; format: functional, cell-based; conditions: Francisella tularensis subsp. novicida
# [11] = test system: Francisella tularensis; experiment: Antibacterial activity against Francisella tularensis SchuS4 infected in mouse RAW264.7 cells after 24 hrs by broth microdilution method; format: functional; conditions: SchuS4, 24 h
# [12] = test system: Francisella tularensis; experiment: Antibacterial activity against Francisella tularensis SchuS4 infected in human THP1 cells at 4 ug/ml after 24 hrs by broth microdilution method; format: functional, cell-based; conditions: THP-1
# [13] = test system: Escherichia coli; experiment: Antibacterial activity against Escherichia coli ATCC 25922 infected in mouse RAW264.7 cells at 64 ug/ml after 24 to 48 hrs by broth microdilution method; format: functional, organism-based
# [14] = test system: Francisella novicida; experiment: Antibacterial activity against Francisella novicida infected in mouse RAW264.7 cells at 64 ug/ml after 24 hrs by broth microdilution method in presence of 50% human serum albumin; format: functional, cell-based; conditions: Francisella tularensis subsp. novicida
# [15] = test system: Francisella tularensis; experiment: Antibacterial activity against Francisella tularensis SchuS4 infected in mouse RAW264.7 cells at 64 ug/ml after 24 hrs by broth microdilution method; format: functional, cell-based
Compound,MIC [1],MIC [4],Activity [5],Activity [6],other results
NS(=O)(=O)c1ccc(-n2nc(C(F)(F)F)cc2-c2ccc(-c3cc(Cl)c(Cl)cc3Cl)cc2)cc1,2 µg/mL,1 µg/mL,–,–,IC50 [2]: 2.4 µg/mL; Ratio [3]: 1.2
NC(=O)c1ccc(-n2nc(C(F)(F)F)cc2-c2ccc(-c3ccc(Cl)cc3)cc2)cc1,4 µg/mL,2 µg/mL,–,–,IC50 [2]: 9 µg/mL; Ratio [3]: 2.3
CC(C)(C)c1ccc(-c2ccc(-c3cc(C(F)(F)F)nn3-c3ccc(C(N)=O)cc3)cc2)cc1,–,–,inactive,inactive,–
COc1ccc2cc(-c3cc(C(F)(F)F)nn3-c3ccc(N)cc3)ccc2c1,16 µg/mL,16 µg/mL,–,–,–
CCCCc1ccc(-c2cc(C(F)(F)F)nn2-c2ccc(C(N)=O)cc2)cc1,16 µg/mL,8 µg/mL,–,–,–
NS(=O)(=O)c1ccc(-n2nc(C(F)(F)F)cc2-c2cccc3ccccc23)cc1,16 µg/mL,8 µg/mL,–,–,–
Nc1ccc(-n2nc(C(F)(F)F)cc2-c2ccc(-c3ccccc3)cc2)cc1,4 µg/mL,4 µg/mL,–,–,IC50 [2]: 15 µg/mL; Ratio [3]: 3.8
CS(=O)(=O)c1ccc(-n2nc(C(F)(F)F)cc2-c2ccc(F)cc2)cc1,–,–,inactive,inactive,–
FC(F)(F)c1cc(-c2ccc3ccc4ccccc4c3c2)n(-c2ccccc2)n1,–,–,inactive,inactive,–
NC(=O)c1ccc(-n2nc(C(F)(F)F)cc2-c2ccc(-c3cc(Cl)cc(Cl)c3)cc2)cc1,16 µg/mL,4 µg/mL,–,–,–
Cc1cc(C)cc(-c2ccc(-c3cc(C(F)(F)F)nn3-c3ccc(C(N)=O)cc3)cc2)c1,–,–,inactive,inactive,–
NC(=O)c1ccc(-n2nc(C(F)(F)F)cc2-c2ccc(-c3ccc(C(F)(F)F)cc3)cc2)cc1,–,–,inactive,inactive,–
Cc1ccc(-c2ccc(-c3cc(C(F)(F)F)nn3-c3ccc(S(C)(=O)=O)cc3)cc2)cc1,–,–,inactive,inactive,–
Cc1ccc(-c2cc(C(F)(F)F)nn2-c2ccc(S(N)(=O)=O)cc2)cc1 [CELECOXIB],32 µg/mL,16 µg/mL,–,–,Activity [7]: inactive; Activity [8]: inactive; Activity [9]: inactive; Activity [10]: inactive; MIC [11]: 16 µg/mL; Activity [12]: inactive; IC50 [2]: 17 µg/mL; Activity [13]: inactive; Ratio [3]: 0.5; Activity [14]: inactive
CCCCc1ccc(-c2ccc(-c3cc(C(F)(F)F)nn3-c3ccc(C(N)=O)cc3)cc2)cc1,–,–,inactive,inactive,–
CS(=O)(=O)c1ccc(C2=C(c3ccccc3)C(=O)OC2)cc1 [ROFECOXIB],–,–,inactive,inactive,Activity [8]: inactive; Activity [15]: inactive; Activity [13]: inactive
Nc1ccc(-n2nc(C(F)(F)F)cc2-c2cccc3ccccc23)cc1,16 µg/mL,8 µg/mL,–,–,–
NC(=O)c1ccc(-n2nc(C(F)(F)F)cc2-c2c3ccccc3cc3ccccc23)cc1,16 µg/mL,16 µg/mL,–,–,–
NC(=O)c1ccc(-n2nc(C(F)(F)F)cc2-c2ccc(-c3ccccc3)cc2)cc1,16 µg/mL,8 µg/mL,–,–,–
NS(=O)(=O)c1ccc(-n2nc(C(F)(F)F)cc2-c2ccc(-c3ccc(Cl)cc3)cc2)cc1,4 µg/mL,4 µg/mL,–,–,IC50 [2]: 4.8 µg/mL; Ratio [3]: 1.2
Nc1ccc(-n2nc(C(F)(F)F)cc2-c2ccc(-c3ccc(Br)cc3)cc2)cc1,4 µg/mL,4 µg/mL,–,–,Activity [15]: Active; IC50 [2]: 46 µg/mL; Ratio [3]: 11.5
Nc1ccc(-n2nc(C(F)(F)F)cc2-c2ccc(-c3cc(Cl)c(Cl)cc3Cl)cc2)cc1,–,4 µg/mL,–,inactive,–
Cc1ccc(-c2ccc(-c3cc(C(F)(F)F)nn3-c3ccc(C(N)=O)cc3)cc2)cc1,8 µg/mL,8 µg/mL,–,–,–
